Measurements: ChEMBL document CHEMBL3616436, “Synthesis, cytotoxicity and antimicrobial activity of thiourea derivatives incorporating 3-(trifluoromethyl)phenyl moiety” (Eur J Med Chem, 2015)
In brackets after ≈: the same amount, converted by molar mass. Activity calls are given as the source filed them. No cut-off for these calls is given here.

Assays:
[1] = test system: Enterococcus faecalis; assay: Antimicrobial activity against Enterococcus faecalis ATCC 29212 at 400 ug after 18 hrs by disc-diffusion method; type: functional; details: for zone of inhibition at 400 µg/disc: ATCC 29212, 18 h, read-out: IZ
Procedure, shortened: (§1)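 Disc diffusion on Mueller-Hinton II agar per CLSI; 9 mm paper discs loaded with 400 µg compound from DMSO solution, dried, placed on agar; growth inhibition zone diameter read after 18 h at 35°C.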

[2] = test system: Staphylococcus aureus; assay: Antimicrobial activity against hospital methicillin-resistant Staphylococcus aureus 522/11 after 18 hrs by twofold serial microdilution method; type: functional; details: 522/11, 18 h
Procedure, shortened: (§2)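 Twofold serial microdilution in Mueller-Hinton broth. Compound stock was made in DMSO and diluted in sterile water. Tested range was 0.125–512 µg/mL. Final inoculum was 10^5 CFU/mL. Plates were incubated 18 h at 35 °C. MIC is the lowest concentration preventing visible growth.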

[3] = test system: Proteus vulgaris; assay: Antimicrobial activity against Proteus vulgaris NCTC 4635 at 400 ug after 18 hrs by disc-diffusion method; type: functional; procedure, shortened: as §1
[4] = test system: Vaccinia virus; assay: Antiviral activity against Human Vaccinia virus ATCC VR-1549 infected in African green monkey Vero 76 cells assessed as reduction of virus-plaque formation after 3 days by crystal violet staining; type: functional, organism-based; details: Orthopoxvirus vaccinia, ATCC VR-1549, Vero, 72 h
[5] = test system: Yellow fever virus; assay: Antiviral activity against Yellow fever virus 17D infected in BHK cells assessed as protection against virus-induced cytopathogenicity after 3 to 4 days by MTT assay; type: functional, cell-based
[6] = Cytotoxicity against human MT4 cells; type: cell-based
[7] = test system: Staphylococcus aureus; assay: Ratio of ciprofloxacin MIC to compound MIC for hospital methicillin-resistant Staphylococcus aureus 522/11 after 18 hrs by twofold serial microdilution method; type: functional
Procedure, shortened: (§3)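 Ratio of MICs for ciprofloxacin and test agent, each from twofold serial broth microdilution in Mueller-Hinton broth following CLSI guidelines. DMSO stock was diluted in sterile water to 0.125–512 µg/mL, with a final inoculum of 10^5 CFU/mL.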

[8] = test system: Staphylococcus aureus; assay: Antimicrobial activity against Staphylococcus aureus ATCC 29213 after 18 hrs by twofold serial microdilution method; type: functional; details: ATCC 29213, 18 h
[9] = test system: Staphylococcus aureus; assay: Antimicrobial activity against Staphylococcus aureus ATCC 6538 at 400 ug after 18 hrs by disc-diffusion method; type: functional; details: ATCC 6538, 18 h, read-out: IZ; procedure, shortened: as §1
[10] = test system: Staphylococcus epidermidis; assay: Ratio of ciprofloxacin MIC to compound MIC for hospital methicillin-resistant Staphylococcus epidermidis 76/04 after 18 hrs by twofold serial microdilution method; type: functional; procedure, shortened: as §3
[11] = test system: Staphylococcus aureus; assay: Antimicrobial activity against Staphylococcus aureus NCTC 4163 at 400 ug after 18 hrs by disc-diffusion method; type: functional; details: NCTC 4163, 18 h, read-out: IZ; procedure, shortened: as §1
[12] = test system: Staphylococcus aureus; assay: Ratio of ciprofloxacin MIC to compound MIC for hospital methicillin-resistant Staphylococcus aureus 80/05 after 18 hrs by twofold serial microdilution method; type: functional; procedure, shortened: as §3
[13] = test system: Staphylococcus aureus; assay: Ratio of ciprofloxacin MIC to compound MIC for hospital methicillin-resistant Staphylococcus aureus 57/05 after 18 hrs by twofold serial microdilution method; type: functional; procedure, shortened: as §3
[14] = test system: Staphylococcus epidermidis; assay: Ratio of ciprofloxacin MIC to compound MIC for hospital methicillin-resistant Staphylococcus epidermidis 23/04 after 18 hrs by twofold serial microdilution method; type: functional; procedure, shortened: as §3
[15] = test system: Staphylococcus epidermidis; assay: Ratio of ciprofloxacin MIC to compound MIC for hospital methicillin-resistant Staphylococcus epidermidis 24/04 after 18 hrs by twofold serial microdilution method; type: functional
[16] = test system: Bacillus subtilis; assay: Antimicrobial activity against Bacillus subtilis ATCC 6633 at 400 ug after 18 hrs by disc-diffusion method; type: functional; details: ATCC 6633, 18 h, read-out: IZ; procedure, shortened: as §1
[17] = test system: Staphylococcus epidermidis; assay: Ratio of ciprofloxacin MIC to compound MIC for hospital methicillin-resistant Staphylococcus epidermidis 63/04 after 18 hrs by twofold serial microdilution method; type: functional; procedure, shortened: as §3
[18] = test system: Staphylococcus epidermidis; assay: Ratio of ciprofloxacin MIC to compound MIC for hospital methicillin-resistant Staphylococcus epidermidis 62/04 after 18 hrs by twofold serial microdilution method; type: functional; procedure, shortened: as §3
[19] = test system: Coxsackievirus B5; assay: Antiviral activity against Human coxsackievirus B5 ATCC VR-29 infected in African green monkey Vero 76 cells assessed as reduction of virus-plaque formation after 3 days by crystal violet staining; type: functional, organism-based; details: Enterovirus B, ATCC VR-29, Vero, 72 h
Procedure, shortened: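 Plaque reduction: Vero-76 at 2x10^5 cells/well grown to confluent monolayers, infected 2 h at 50–100 PFU/well; after removing unadsorbed virus, overlay of D-MEM, 1% inactivated FBS, 0.75% methylcellulose with or without serial compound dilutions; 3 days at 37°C, fixed and stained with crystal violet in 50% ethanol, plaques counted; EC50 by linear regression.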

[20] = test system: Staphylococcus aureus; assay: Antimicrobial activity against hospital methicillin-resistant Staphylococcus aureus 57/05 after 18 hrs by twofold serial microdilution method; type: functional; details: 57/05, 18 h; procedure, shortened: as §2
[21] = test system: Vesicular stomatitis virus; assay: Antiviral activity against Vesicular stomatitis virus ATCC VR 1540 infected in African green monkey Vero 76 cells assessed as reduction of virus-plaque formation after 2 days by crystal violet staining; type: functional, organism-based; details: ATCC VR 1540, Vero, 48 h
[22] = test system: Staphylococcus aureus; assay: Antimicrobial activity against Staphylococcus aureus NCTC 4163 after 18 hrs by twofold serial microdilution method; type: functional; details: NCTC 4163, 18 h
[23] = test system: Staphylococcus aureus; assay: Ratio of ciprofloxacin MIC to compound MIC for hospital methicillin-resistant Staphylococcus aureus 54/05 after 18 hrs by twofold serial microdilution method; type: functional; procedure, shortened: as §3
[24] = test system: Staphylococcus aureus; assay: Ratio of ciprofloxacin MIC to compound MIC for hospital methicillin-resistant Staphylococcus aureus 81/05 after 18 hrs by twofold serial microdilution method; type: functional; procedure, shortened: as §3
[25] = Cytotoxicity against bovine MDBK cells assessed as cell viability after 48 to 96 hrs by MTT assay; type: cell-based, Bos taurus; details: cattle
[26] = test system: Staphylococcus aureus; assay: Antimicrobial activity against Staphylococcus aureus ATCC 6538 after 18 hrs by twofold serial microdilution method; type: functional; details: ATCC 6538, 18 h
[27] = test system: Staphylococcus epidermidis; assay: Antimicrobial activity against hospital methicillin-resistant Staphylococcus epidermidis 23/04 after 18 hrs by twofold serial microdilution method; type: functional; details: 23/04, 18 h; procedure, shortened: as §2
[28] = test system: Mammalian orthoreovirus 1; assay: Antiviral activity against Reovirus type-1 ATCC VR-214 infected in BHK cells assessed as protection against virus-induced cytopathogenicity after 3 to 4 days by MTT assay; type: functional, cell-based; details: Mammalian orthoreovirus 1, ATCC VR-214, BHK
Procedure, shortened: (§4)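 Cells seeded in 96-well plates (BHK 5x10^4, MDBK 3x10^4 cells/well), grown overnight to confluence, infected at m.o.i. 0.01 (BHK for Reo-1, MDBK for BVDV); serial compound dilutions in maintenance medium with 0.5% inactivated FBS added after 1 h; viability by MTT after 3–4 days at 37°C; EC50 for 50% protection by linear regression.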

[29] = test system: Staphylococcus aureus; assay: Antimicrobial activity against Staphylococcus aureus ATCC 25923 after 18 hrs by twofold serial microdilution method; type: functional; details: ATCC 25923, 18 h
[30] = Antiviral activity against Bovine viral diarrhea virus 1-NADL ATCC VR-534 infected in MDBK cells assessed as protection against virus-induced cytopathogenicity after 3 to 4 days by MTT assay; type: functional, cell-based; details: Bovine viral diarrhea virus isolates and strains, ATCC VR-534, MDBK; procedure, shortened: as §4
[31] = test system: Staphylococcus epidermidis; assay: Ratio of ciprofloxacin MIC to compound MIC for hospital methicillin-resistant Staphylococcus epidermidis […]/[…] after 18 hrs by twofold serial microdilution method; type: functional, 16/04

In the case of `FC(F)(F)c1cccc(NC(=S)Nc2ccc(Cl)cc2)c1`, the “inhibition zone (IZ)” value [1] is reported as “inactive”, the MIC [2] is reported as 16 µg/mL (≈ 48.4 µM) and the “inhibition zone (IZ)” value [3] is reported as “inactive”. It also gave an EC50 [4] of over 11 µM, an EC50 [5] of over 10 µM and a CC50 [6] of 6.8 µM. For the same molecule, the Ratio [7] was 128, the MIC [8] was 8 µg/mL (≈ 24.2 µM) and the zone of inhibition at 400 µg/disc [9] was 13 mm. It also gave a Ratio [10] of 128, a zone of inhibition at 400 µg/disc [11] of 12 mm and a Ratio [12] of 128. It also gave a Ratio [13] of 128, a Ratio [14] of 128 and a Ratio [15] of 128. For the same molecule, the zone of inhibition at 400 µg/disc [16] was 12 mm, the Ratio [17] was 128 and the Ratio [18] was 128. It also gave an EC50 [19] of over 11 µM, an MIC [20] of 16 µg/mL (≈ 48.4 µM) and an EC50 [21] of over 11 µM. It also gave an MIC [22] of 8 µg/mL (≈ 24.2 µM), a Ratio [23] of 128 and a Ratio [24] of 128. The CC50 [25] was 17 µM, the MIC [26] was 8 µg/mL (≈ 24.2 µM) and the MIC [27] was 16 µg/mL (≈ 48.4 µM). The EC50 [28] was over 10 µM, the MIC [29] was 8 µg/mL (≈ 24.2 µM) and the EC50 [30] was over 17 µM. It also gave a Ratio [31] of 128.
Molecule `FC(F)(F)c1cccc(NC(=S)Nc2cccc(Br)c2)c1` has a zone of inhibition at 400 µg/disc [1] of 18 mm, an MIC [2] of 0.5 µg/mL (≈ 1.33 µM) and a zone of inhibition at 400 µg/disc ([3]; NCTC 4635, 18 h, read-out: IZ) of 12 mm. The EC50 [4] was over 14 µM, the EC50 [5] was over 10 µM and the CC50 [6] was 9.2 µM. The Ratio [7] was 128, the MIC [8] was 1 µg/mL (≈ 2.67 µM) and the zone of inhibition at 400 µg/disc [9] was 29 mm. The Ratio [10] was 128, the zone of inhibition at 400 µg/disc [11] was 28 mm and the Ratio [12] was 128. It also gave a Ratio [13] of 128, a Ratio [14] of 128 and a Ratio [15] of 128. For the same molecule, the zone of inhibition at 400 µg/disc [16] was 26 mm, the Ratio [17] was 128 and the Ratio [18] was 128. The EC50 [19] was over 14 µM, the MIC [20] was 1 µg/mL (≈ 2.67 µM) and the EC50 [21] was over 14 µM. For the same molecule, the MIC [22] was 1 µg/mL (≈ 2.67 µM), the Ratio [23] was 128 and the Ratio [24] was 128. The CC50 [25] was 10 µM, the MIC [26] was 1 µg/mL (≈ 2.67 µM) and the MIC [27] was 2 µg/mL (≈ 5.33 µM). For the same molecule, the EC50 [28] was over 10 µM, the MIC [29] was 1 µg/mL (≈ 2.67 µM) and the EC50 [30] was over 10 µM. It also gave a Ratio [31] of 128.
In the case of `Fc1cccc(NC(=S)Nc2cccc(C(F)(F)F)c2)c1`, the zone of inhibition at 400 µg/disc [1] is reported as 14 mm, the MIC [2] is reported as 8 µg/mL (≈ 25.5 µM) and the “inhibition zone (IZ)” value [3] is reported as “inactive”. The EC50 [4] was over 20 µM, the EC50 [5] was over 9.4 µM and the CC50 [6] was 20 µM. The Ratio [7] was 128, the MIC [8] was 8 µg/mL (≈ 25.5 µM) and the zone of inhibition at 400 µg/disc [9] was 20 mm. For the same molecule, the Ratio [10] was 128, the zone of inhibition at 400 µg/disc [11] was 20 mm and the Ratio [12] was 128. It also gave a Ratio [13] of 128, a Ratio [14] of 128 and a Ratio [15] of 128. The zone of inhibition at 400 µg/disc [16] was 20 mm, the Ratio [17] was 128 and the Ratio [18] was 128. For the same molecule, the EC50 [19] was over 20 µM, the MIC [20] was 4 µg/mL (≈ 12.7 µM) and the EC50 [21] was over 20 µM. The MIC [22] was 4 µg/mL (≈ 12.7 µM), the Ratio [23] was 128 and the Ratio [24] was 128. It also gave a CC50 [25] of 10 µM, an MIC [26] of 4 µg/mL (≈ 12.7 µM) and an MIC [27] of 8 µg/mL (≈ 25.5 µM). The EC50 [28] was over 9.4 µM, the MIC [29] was 4 µg/mL (≈ 12.7 µM) and the EC50 [30] was over 10 µM. For the same molecule, the Ratio [31] was 128.
